Laboratory results: ChEMBL document CHEMBL2390927, “Design, synthesis and antimicrobial evaluation of novel benzimidazole type of Fluconazole analogues and their synergistic effects with Chloromycin, Norfloxacin and Fluconazole” (2013)

Experiments:
[1] = system: Klebsiella pneumoniae; experiment: Antibacterial activity against Klebsiella pneumoniae; assay type: functional
[2] = system: Staphylococcus aureus; experiment: Antibacterial activity against methicillin-resistant Staphylococcus aureus; assay type: functional
In short: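 Broth microdilution by two-fold serial dilution in 96-well plates following NCCLS. MRSA strain N315. Inoculum adjusted with sterile saline to 1 × 10⁵ CFU. Compounds were made up as DMSO stocks, then diluted in Mueller-Hinton broth. A DMSO plus inoculum well, without drug, was the growth control. Growth was read visually and spectrophotometrically, in triplicate. MIC is the lowest concentration giving complete inhibition of growth.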

[3] = system: Saccharomyces cerevisiae; experiment: Antifungal activity against Saccharomyces cerevisiae after 24 hrs by two-fold serial dilution method; assay type: functional
In short: (§1)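 Spore suspension in sterile distilled water from one-day-old cultures on Sabouraud agar, final 1–5 × 10³ spore mL⁻¹. Compound stocks diluted in sterile RPMI 1640 as two-fold serial dilutions in microdilution plates. MIC is the lowest concentration completely inhibiting growth. Growth monitored visually and spectrophotometrically, in triplicate.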

[4] = system: Candida; experiment: Antifungal activity against Candida mycoderma after 24 hrs by two-fold serial dilution method; assay type: functional; in short: as §1
[5] = system: Bacillus subtilis; experiment: Antibacterial activity against Bacillus subtilis ATCC 21216 after 24 hrs by two-fold serial dilution method; assay type: functional; conditions: ATCC 21216, 24 h
In short: (§2)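 MIC taken as the lowest concentration giving complete growth inhibition, by standard two-fold serial dilution in 96-well plates following NCCLS. Stocks in DMSO, diluted in Mueller–Hinton broth. Inoculum adjusted with sterile saline to 1 × 10⁵ CFU. DMSO with inoculum and no drug served as solvent control. Growth read visually and spectrophotometrically, in triplicate.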

[6] = system: Candida albicans; experiment: Antifungal activity against Candida albicans ATCC 76615 after 24 hrs by two-fold serial dilution method; assay type: functional; conditions: ATCC 76615, 24 h; in short: as §1
[7] = system: Cyberlindnera jadinii; experiment: Antifungal activity against Candida utilis after 24 hrs by two-fold serial dilution method; assay type: functional; conditions: Williopsis jadinii; in short: as §1
[8] = system: Staphylococcus aureus; experiment: Antibacterial activity against methicillin-resistant Staphylococcus aureus N315 after 24 hrs by two-fold serial dilution method; assay type: functional; conditions: N315, 24 h
[9] = system: Micrococcus luteus; experiment: Antibacterial activity against Micrococcus luteus ATCC 4698 after 24 hrs by two-fold serial dilution method; assay type: functional; conditions: ATCC 4698, 24 h; in short: as §2
[10] = system: Staphylococcus aureus; experiment: Antibacterial activity against Staphylococcus aureus ATCC 6538 after 24 hrs by two-fold serial dilution method; assay type: functional; conditions: ATCC 6538, 24 h
[11] = system: Aspergillus flavus; experiment: Antifungal activity against Aspergillus flavus after 24 hrs by two-fold serial dilution method; assay type: functional; in short: as §1
[12] = system: Pseudomonas aeruginosa; experiment: Antibacterial activity against Pseudomonas aeruginosa ATCC 27853 after 24 hrs by two-fold serial dilution method; assay type: functional; conditions: ATCC 27853, 24 h; in short: as §2
[13] = system: Salmonella typhi; experiment: Antibacterial activity against Bacillus typhi after 24 hrs by two-fold serial dilution method; assay type: functional, Salmonella enterica subsp. enterica serovar Typhi; conditions: Salmonella enterica
In short: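 Two-fold serial dilution in 96-well plates following NCCLS; compounds dissolved in DMSO as stocks, then diluted in Mueller-Hinton broth; bacterial suspension adjusted with sterile saline to 1 × 10⁵ CFU; MIC taken as lowest concentration completely inhibiting growth, monitored visually and spectrophotometrically; DMSO-plus-inoculum well as solvent control; triplicate.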

[14] = system: Bacillus; experiment: Antibacterial activity against Bacillus proteus ATCC 13315 after 24 hrs by two-fold serial dilution method; assay type: functional; conditions: ATCC 13315, 24 h; in short: as §2
[15] = system: Escherichia coli; experiment: Antibacterial activity against Escherichia coli JM109 after 24 hrs by two-fold serial dilution method; assay type: functional; conditions: JM109, 24 h
[16] = system: Bacillus subtilis; experiment: Potentiation of chloromycin-induced antibacterial activity against Bacillus subtilis ATCC 21216 at 2 times MIC after 24 hrs by two-fold serial dilution method; assay type: functional
[17] = system: Bacillus; experiment: Potentiation of norfloxacin-induced antibacterial activity against Bacillus proteus ATCC 13315 at 2 times MIC after 24 hrs by two-fold serial dilution method; assay type: functional
[18] = system: Candida; experiment: Potentiation of fluconazole-induced antifungal activity against Candida mycoderma at 2 times MIC after 24 hrs by two-fold serial dilution method; assay type: functional
[19] = system: Aspergillus flavus; experiment: Potentiation of fluconazole-induced antifungal activity against Aspergillus flavus at 2 times MIC after 24 hrs by two-fold serial dilution method; assay type: functional
[20] = system: Escherichia coli; experiment: Potentiation of chloromycin-induced antibacterial activity against Escherichia coli JM109 at 8 times MIC after 24 hrs by two-fold serial dilution method; assay type: functional
[21] = system: Escherichia coli; experiment: Potentiation of norfloxacin-induced antibacterial activity against Escherichia coli JM109 at 4 times MIC after 24 hrs by two-fold serial dilution method; assay type: functional
[22] = system: Saccharomyces cerevisiae; experiment: Potentiation of fluconazole-induced antifungal activity against Saccharomyces cerevisiae at 2 times MIC after 24 hrs by two-fold serial dilution method; assay type: functional
[23] = system: Candida albicans; experiment: Potentiation of fluconazole-induced antifungal activity against Candida albicans ATCC 76615 at MIC after 24 hrs by two-fold serial dilution method; assay type: functional
[24] = system: Pseudomonas aeruginosa; experiment: Potentiation of chloromycin-induced antibacterial activity against Pseudomonas aeruginosa ATCC 27853 at 4 times MIC after 24 hrs by two-fold serial dilution method; assay type: functional
[25] = system: Cyberlindnera jadinii; experiment: Potentiation of fluconazole-induced antifungal activity against Candida utilis at 4 times MIC after 24 hrs by two-fold serial dilution method; assay type: functional
[26] = system: Micrococcus luteus; experiment: Potentiation of norfloxacin-induced antibacterial activity against Micrococcus luteus ATCC 4698 at MIC after 24 hrs by two-fold serial dilution method; assay type: functional
[27] = system: Bacillus subtilis; experiment: Potentiation of norfloxacin-induced antibacterial activity against Bacillus subtilis ATCC 21216 at MIC after 24 hrs by two-fold serial dilution method; assay type: functional
[28] = system: Micrococcus luteus; experiment: Potentiation of chloromycin-induced antibacterial activity against Micrococcus luteus ATCC 4698 at 2 times MIC after 24 hrs by two-fold serial dilution method; assay type: functional
[29] = system: Pseudomonas aeruginosa; experiment: Potentiation of norfloxacin-induced antibacterial activity against Pseudomonas aeruginosa ATCC 27853 at 2 times MIC after 24 hrs by two-fold serial dilution method; assay type: functional
[30] = system: Bacillus; experiment: Potentiation of chloromycin-induced antibacterial activity against Bacillus proteus ATCC 13315 at 4 times MIC after 24 hrs by two-fold serial dilution method; assay type: functional
[31] = system: Staphylococcus aureus; experiment: Potentiation of norfloxacin-induced antibacterial activity against Staphylococcus aureus ATCC 6538 at MIC after 24 hrs by two-fold serial dilution method; assay type: functional

CCCC[C@H](CC(=O)NO)C(=O)N[C@@H](c1nc2ccccc2[nH]1)C(C)C
0.5 µg/mL: MIC [1]

CCCCCCCCCCn1c(CNNC(=O)c2sc(C(=O)NNCc3nc4ccccc4n3CCCCCCCCCC)c(C)c2C)nc2ccccc21
2 µg/mL: MIC [2]

Fc1ccc(N(Cc2nc3ccccc3[nH]2)Cc2ccc(Cl)cc2Cl)c(F)c1
128 µg/mL: MIC [6] | MIC [8] | MIC [13]
64 µg/mL: MIC [4] | MIC [5] | MIC [9] | MIC [10] | MIC [11] | MIC [12]
32 µg/mL: MIC [3] | MIC [7] | MIC [14] | MIC [15]

Cl.Cl.Fc1ccc(CN(Cc2nc3ccccc3[nH]2)c2cc(C(F)(F)F)cc(C(F)(F)F)c2)c(F)c1
8 µg/mL: MIC [3] | MIC [5] | MIC [6] | MIC [9] | MIC [10] | MIC [11]
0.5: fractional inhibitory concentration index (FICI) [16]
16 µg/mL: MIC [4] | MIC [7] | MIC [8] | MIC [12] | MIC [13] | MIC [14]
32 µg/mL: MIC [15]
0.375: fractional inhibitory concentration index (FICI) [19] | fractional inhibitory concentration index (FICI) [20] | fractional inhibitory concentration index (FICI) [21] | fractional inhibitory concentration index (FICI) [22] | fractional inhibitory concentration index (FICI) [23] | fractional inhibitory concentration index (FICI) [24] | fractional inhibitory concentration index (FICI) [25] | fractional inhibitory concentration index (FICI) [28] | fractional inhibitory concentration index (FICI) [30]
0.25: fractional inhibitory concentration index (FICI) [17] | fractional inhibitory concentration index (FICI) [18] | fractional inhibitory concentration index (FICI) [26] | fractional inhibitory concentration index (FICI) [27] | fractional inhibitory concentration index (FICI) [29] | fractional inhibitory concentration index (FICI) [31]

CCCCCCCCCCCCCCCCCCN(Cc1nc2ccccc2[nH]1)c1ccc(C)cc1
128 µg/mL: MIC [8] | MIC [10]
32 µg/mL: MIC [4] | MIC [6] | MIC [7]
256 µg/mL: MIC [9] | MIC [15]
64 µg/mL: MIC [3] | MIC [5] | MIC [11] | MIC [12] | MIC [13] | MIC [14]

Cc1ccc(N(Cc2ccc(Cl)c(Cl)c2)Cc2nc3ccccc3[nH]2)cc1
32 µg/mL: MIC [10]
128 µg/mL: MIC [3] | MIC [4] | MIC [5] | MIC [6] | MIC [11] | MIC [12] | MIC [14]
64 µg/mL: MIC [7] | MIC [8] | MIC [9] | MIC [13] | MIC [15]

Clc1ccc(NCc2nc3ccccc3[nH]2)c(Cl)c1
128 µg/mL: MIC [13]
64 µg/mL: MIC [3] | MIC [8] | MIC [9] | MIC [10] | MIC [11] | MIC [12] | MIC [14]
32 µg/mL: MIC [4] | MIC [5] | MIC [6] | MIC [7] | MIC [15]

CCCCCCCCN(Cc1nc2ccccc2[nH]1)c1ccc(C)cc1
16 µg/mL: MIC [3] | MIC [5] | MIC [6] | MIC [12]
128 µg/mL: MIC [8] | MIC [9] | MIC [15]
64 µg/mL: MIC [11] | MIC [13] | MIC [14]
32 µg/mL: MIC [4] | MIC [7] | MIC [10]

Cc1ccc(N(Cc2nc3ccccc3[nH]2)Cc2ccccc2Cl)cc1
64 µg/mL: MIC [3] | MIC [5] | MIC [10] | MIC [13]
32 µg/mL: MIC [4] | MIC [6] | MIC [7] | MIC [11] | MIC [12] | MIC [14] | MIC [15]
128 µg/mL: MIC [8] | MIC [9]

Cc1ccc(N(Cc2cccc(Cl)c2)Cc2nc3ccccc3[nH]2)cc1
64 µg/mL: MIC [3] | MIC [5] | MIC [11]
16 µg/mL: MIC [13]
128 µg/mL: MIC [8] | MIC [9] | MIC [14]
32 µg/mL: MIC [4] | MIC [6] | MIC [7] | MIC [10] | MIC [12] | MIC [15]

CCCCCCCCCCCCN(Cc1nc2ccccc2[nH]1)c1ccc(C)cc1
16 µg/mL: MIC [4]
64 µg/mL: MIC [3] | MIC [6] | MIC [9] | MIC [10] | MIC [11] | MIC [13] | MIC [14]
128 µg/mL: MIC [5] | MIC [8] | MIC [12] | MIC [15]
32 µg/mL: MIC [7]

Fc1ccc(CN(Cc2nc3ccccc3[nH]2)c2ccc(Cl)cc2Cl)c(F)c1
16 µg/mL: MIC [5] | MIC [14]
64 µg/mL: MIC [7] | MIC [8] | MIC [10] | MIC [11] | MIC [15]
32 µg/mL: MIC [3] | MIC [4] | MIC [6] | MIC [13]
128 µg/mL: MIC [9] | MIC [12]

Cc1ccc(NCc2nc3ccccc3[nH]2)cc1
64 µg/mL: MIC [3] | MIC [5] | MIC [12] | MIC [13] | MIC [15]
256 µg/mL: MIC [4]
16 µg/mL: MIC [14]
512 µg/mL: MIC [9]
128 µg/mL: MIC [8] | MIC [11]
32 µg/mL: MIC [6] | MIC [7] | MIC [10]
